Assay results reported in the RNAGym collection of RNA variant scans (doi:10.1126/science.aae0568).
Variants at the floor of the assay were thinned out.

B1: tRNA (parent)
chain: GUUCCGUUGGCGUAAUGGUAACGCGUCUCCCUCCUAAGGAGAAGACUGCGGGUUCGAGUCCCGUACGGAACG

Variants of: B1
Assay: yeast fitness relative to wild type (ratio to wild type); higher = fitter; tRNA-Arg(CCU), competitive growth, 37 C, YPD
Method in brief: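 The tRNA-Arg(CCU) gene variants were made by chemical synthesis with a 3% per-site mutation rate at 69 sites and inserted at the native genomic locus of Saccharomyces cerevisiae. After pooling, the strains were competed in YPD at 37°C for 24 hours in six parallel replicates. Gene amplicons from the start population and each end population were read by 100-nucleotide paired-end sequencing, and Darwinian fitness relative to wild type was taken from genotype frequency changes. Genotypes needed ≥ 100 starting reads, and estimates < 0.5 were set to 0.5.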

First: A14C U32G G56A
Second: A14C U32G U64C
The yeast fitness of the first is lower: at most 0.5 for the first, 0.532 for the second.

A14C U35A G50A A69U and A14C U35C A57U cannot be ordered by yeast fitness: at most 0.5 for the first, at most 0.5 for the second.

Going from A14C U35C A65G to A14C U47A, the yeast fitness rises from 0.525 to 0.701.

First: A14C U47A G52A
Second: A14C U47C A70U
The yeast fitness of the first is lower: at most 0.5 for the first, 0.614 for the second.

Going from A14C U47C C55U G68C to A14C U54C, the yeast fitness rises from at most 0.5 to 0.702.

Compared with A14C U54G, A14C U59A is higher in yeast fitness: at most 0.5 for the first, 0.746 for the second.

Compared with A14C U59C C62A, A14C U64A is higher in yeast fitness: at most 0.5 for the first, 0.651 for the second.

Going from A14G A15C to A14G A15C A21G C46A A69U, the yeast fitness falls from 0.733 to at most 0.5.

Compared with A14G A15C C46A, A14G A15C G17A A69C A70G is lower in yeast fitness: 0.578 for the first, 0.562 for the second.

Compared with A14G A15C G67U, A14G A15C U26C G51C is lower in yeast fitness: 0.62 for the first, 0.512 for the second.

First: A14G A15C U53G C60U
Second: A14G A15G
The yeast fitness of the first is lower: at most 0.5 for the first, 0.917 for the second.

A14G A15G A37G A45U C66U and A14G A15G A45U C62U cannot be ordered by yeast fitness: at most 0.5 for the first, at most 0.5 for the second.

A14G A15G C33G C34U A43C C49G and A14G A15G G44A cannot be ordered by yeast fitness: at most 0.5 for the first, at most 0.5 for the second.

Going from A14G A15G G56A to A14G A15G G68C, the yeast fitness falls from 0.567 to 0.537.

A14G A15U A45U and A14G A15U C30G cannot be ordered by yeast fitness: at most 0.5 for the first, at most 0.5 for the second.

A14G A15U C61U and A14G A15U G25C cannot be ordered by yeast fitness: at most 0.5 for the first, at most 0.5 for the second.

A14G A15U G67U and A14G A15U G68U cannot be ordered by yeast fitness: at most 0.5 for the first, at most 0.5 for the second.

First: A14G A15U U28A C33G G41C G56A
Second: A14G A15U U35C
The yeast fitness of the first is higher: 0.589 for the first, at most 0.5 for the second.

Going from A14G A20C to A14G A20C A21U U28C, the yeast fitness falls from 0.813 to at most 0.5.

First: A14G A20C A43U C55G
Second: A14G A20C A57G
The yeast fitness of the first is lower: at most 0.5 for the first, 0.677 for the second.

A14G A20C C22G C29U A69U and A14G A20C C31U C46G cannot be ordered by yeast fitness: at most 0.5 for the first, at most 0.5 for the second.

Compared with A14G A20C C66U, A14G A20G is higher in yeast fitness: 0.665 for the first, 0.883 for the second.

A14G A20G C22G U59C A65U and A14G A20G U47A G58C cannot be ordered by yeast fitness: at most 0.5 for the first, at most 0.5 for the second.

Compared with A14G A20U, A14G A20U A36U G51C G52C is lower in yeast fitness: 0.942 for the first, at most 0.5 for the second.

A14G A20U A40G U54C and A14G A20U C22G A43G A69C cannot be ordered by yeast fitness: at most 0.5 for the first, at most 0.5 for the second.

Compared with A14G A20U U35C G38A A43C, A14G A21C A36C A43U C60A is lower in yeast fitness: 0.635 for the first, 0.554 for the second.

First: A14G A21C A37G
Second: A14G A21C C29A
The yeast fitness of the first is lower: 0.562 for the first, 0.586 for the second.

First: A14G A21C C30G C55G C66U G67A
Second: A14G A21C C30G C55G G67U
The yeast fitness of the first is lower: at most 0.5 for the first, 0.534 for the second.

First: A14G A21C C33A A43U C62U
Second: A14G A21C C34A U47C
The yeast fitness of the first is higher: 0.558 for the first, at most 0.5 for the second.

Going from A14G A21G A70U to A14G A21G C22U, the yeast fitness falls from 0.684 to 0.555.

A14G A21G C22U C27U A45C G48C C61G and A14G A21G C27U A45C G48C cannot be ordered by yeast fitness: at most 0.5 for the first, at most 0.5 for the second.

A14G A21G C27U A45C G48C C61G and A14G A21G U53C A57C A69U cannot be ordered by yeast fitness: at most 0.5 for the first, at most 0.5 for the second.

A14G A21U G23A A37U and A14G A21U G41C cannot be ordered by yeast fitness: at most 0.5 for the first, at most 0.5 for the second.

A14G A21U G68C and A14G A21U U59A cannot be ordered by yeast fitness: at most 0.5 for the first, at most 0.5 for the second.

First: A14G A36C A69C
Second: A14G A36G
The yeast fitness of the first is lower: at most 0.5 for the first, 0.8 for the second.

A14G A36G A43C A65U and A14G A36G A45G A65U cannot be ordered by yeast fitness: at most 0.5 for the first, at most 0.5 for the second.

First: A14G A36G C66U
Second: A14G A36G G51C U59G
The yeast fitness of the first is higher: 0.606 for the first, at most 0.5 for the second.

Compared with A14G A36U C46A, A14G A36U G58C is lower in yeast fitness: 0.576 for the first, at most 0.5 for the second.

Compared with A14G A37G C55G, A14G A37U is higher in yeast fitness: at most 0.5 for the first, 0.584 for the second.

Compared with A14G A37U A65C, A14G A37U C61A is lower in yeast fitness: 0.543 for the first, at most 0.5 for the second.

First: A14G A40C
Second: A14G A40C C55A C66A
The yeast fitness of the first is higher: 1 for the first, at most 0.5 for the second.

Compared with A14G A40C C60G, A14G A40C C60U C62G is lower in yeast fitness: 0.757 for the first, at most 0.5 for the second.

Going from A14G A40C U59G C60G to A14G A40G, the yeast fitness rises from at most 0.5 to 0.856.

Going from A14G A40G A42U G67C to A14G A40G A43U G50C A69U, the yeast fitness falls from 0.665 to at most 0.5.

Going from A14G A40G G41A A45U to A14G A40G G41A A45U U47C, the yeast fitness falls from 0.686 to at most 0.5.

Going from A14G A40U to A14G A40U G44A A65U, the yeast fitness falls from 0.904 to at most 0.5.

First: A14G A40U G58C
Second: A14G A42C
The yeast fitness of the first is lower: 0.706 for the first, 0.762 for the second.

A14G A42C A43U U59A C62G A65U and A14G A42C G50C C66U cannot be ordered by yeast fitness: at most 0.5 for the first, at most 0.5 for the second.

First: A14G A42C U54A
Second: A14G A42G
The yeast fitness of the first is lower: at most 0.5 for the first, 0.778 for the second.

A14G A42G C55A and A14G A42U C55U U59C G63A A65C cannot be ordered by yeast fitness: at most 0.5 for the first, at most 0.5 for the second.

A14G A42U C62A and A14G A43C C66G A69U cannot be ordered by yeast fitness: at most 0.5 for the first, at most 0.5 for the second.

Compared with A14G A43C G50A, A14G A43U A65U is higher in yeast fitness: 0.558 for the first, 0.748 for the second.

Going from A14G A43U G50U G68C to A14G A45C C66U, the yeast fitness rises from at most 0.5 to 0.582.

First: A14G A45G
Second: A14G A45G A65U G68C
The yeast fitness of the first is higher: 0.919 for the first, at most 0.5 for the second.

Compared with A14G A45U, A14G A45U A69C is higher in yeast fitness: 0.746 for the first, 0.748 for the second.

Compared with A14G A57G, A14G A57U is lower in yeast fitness: 0.905 for the first, 0.563 for the second.

Going from A14G A65G to A14G A65G A70U, the yeast fitness falls from 0.887 to 0.566.

Compared with A14G A69C, A14G A70C is higher in yeast fitness: 0.729 for the first, 0.803 for the second.

Compared with A14G A70G, A14G C22A is higher in yeast fitness: 0.861 for the first, 0.982 for the second.

A14G C22A A57U and A14G C22A C27A C29U A42C cannot be ordered by yeast fitness: at most 0.5 for the first, at most 0.5 for the second.

A14G C22A C27A C29U A42C A57U C60A and A14G C22A C27U C29U G50U U54C G68C cannot be ordered by yeast fitness: at most 0.5 for the first, at most 0.5 for the second.

First: A14G C22A C29G C30G G48U
Second: A14G C22G A70C
The yeast fitness of the first is lower: 0.618 for the first, 0.637 for the second.

Going from A14G C22G C29G G41C to A14G C22G C30A, the yeast fitness rises from at most 0.5 to 0.528.

Compared with A14G C22G C33U G58A C60A, A14G C22G U35C A57C is lower in yeast fitness: 0.51 for the first, at most 0.5 for the second.

First: A14G C22G U35G A40C A70U
Second: A14G C22U
The yeast fitness of the first is lower: at most 0.5 for the first, 0.783 for the second.

A14G C22U C29G C33G A37G and A14G C22U C33G cannot be ordered by yeast fitness: at most 0.5 for the first, at most 0.5 for the second.

Going from A14G C22U C34U C55A to A14G C22U C34U G51C G58A, the yeast fitness falls from 0.583 to at most 0.5.

A14G C22U C46G C60G and A14G C22U C49A cannot be ordered by yeast fitness: at most 0.5 for the first, at most 0.5 for the second.

A14G C24A C34G G38C and A14G C24A G25A C31A cannot be ordered by yeast fitness: at most 0.5 for the first, at most 0.5 for the second.

A14G C24A U26A C27G U32C C60U and A14G C24G A36C A70C cannot be ordered by yeast fitness: at most 0.5 for the first, at most 0.5 for the second.

Going from A14G C24G A40G U53A G68C to A14G C24G A42C, the yeast fitness rises from at most 0.5 to 0.512.

A14G C24G A65C and A14G C24G C31U U47C C55A cannot be ordered by yeast fitness: at most 0.5 for the first, at most 0.5 for the second.

A14G C24G G25A A43G C49A and A14G C24G G25C C27A A40C G51A cannot be ordered by yeast fitness: at most 0.5 for the first, at most 0.5 for the second.

Compared with A14G C24U, A14G C24U A36C A43U A69U is lower in yeast fitness: 0.784 for the first, at most 0.5 for the second.

A14G C24U A42C G50A and A14G C24U A45C G51U U59C cannot be ordered by yeast fitness: at most 0.5 for the first, at most 0.5 for the second.

Compared with A14G C24U A65C, A14G C24U G51A is lower in yeast fitness: 0.542 for the first, at most 0.5 for the second.

Going from A14G C24U G63C to A14G C24U G67C, the yeast fitness rises from at most 0.5 to 0.54.

Going from A14G C24U U26G to A14G C27A, the yeast fitness rises from at most 0.5 to 0.916.

Going from A14G C27A A37C G44A to A14G C27A U54G G68C, the yeast fitness falls from 0.563 to at most 0.5.

A14G C27G A37G U59G and A14G C27G C31A C33G C49U G58C cannot be ordered by yeast fitness: at most 0.5 for the first, at most 0.5 for the second.

First: A14G C27G C31U
Second: A14G C27G C34G A37U C61G
The yeast fitness of the first is higher: 0.501 for the first, at most 0.5 for the second.

First: A14G C27G C34G A37U C62U
Second: A14G C27G C34G A37U U64A A70C
The yeast fitness of the first is lower: at most 0.5 for the first, 0.522 for the second.

Compared with A14G C27G C61U, A14G C27U is higher in yeast fitness: at most 0.5 for the first, 0.974 for the second.

Variant A14G C27U C33U U35C has a yeast fitness of at most 0.5.
